Experiments:
Format in all cases: cell-based
[1] = target: T1, Protein cereblon/von Hippel-Lindau disease tumor suppressor (Homo sapiens, UniProt P40337+Q96SW2); test: Protac activity at VHL/CRBN in human HeLa cells assessed as CRBN protein abundance at 1 uM after 24 hrs by Western blot analysis relative to DMSO
Outline: (§1)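 HeLa cells seeded overnight, then exposed to 1 µM compound (0.1% v/v DMSO final) over a time course. Cells were DPBS-washed and RIPA-lysed with protease inhibitors and benzonase; equal protein was loaded. Immunoblots for CRBN and VHL isoforms were quantified against β-tubulin and reported relative to the averaged 0.1% DMSO vehicle.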
Target sequence in this assay (P40337 whole entry, looked up, canonical isoform): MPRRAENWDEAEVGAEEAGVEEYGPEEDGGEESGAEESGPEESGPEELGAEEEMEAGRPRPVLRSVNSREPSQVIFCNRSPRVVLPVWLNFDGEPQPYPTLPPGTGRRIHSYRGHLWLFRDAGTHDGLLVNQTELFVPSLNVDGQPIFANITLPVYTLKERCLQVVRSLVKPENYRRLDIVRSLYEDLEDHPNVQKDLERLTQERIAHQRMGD
Target sequence in this assay (Q96SW2 whole entry, looked up, canonical isoform): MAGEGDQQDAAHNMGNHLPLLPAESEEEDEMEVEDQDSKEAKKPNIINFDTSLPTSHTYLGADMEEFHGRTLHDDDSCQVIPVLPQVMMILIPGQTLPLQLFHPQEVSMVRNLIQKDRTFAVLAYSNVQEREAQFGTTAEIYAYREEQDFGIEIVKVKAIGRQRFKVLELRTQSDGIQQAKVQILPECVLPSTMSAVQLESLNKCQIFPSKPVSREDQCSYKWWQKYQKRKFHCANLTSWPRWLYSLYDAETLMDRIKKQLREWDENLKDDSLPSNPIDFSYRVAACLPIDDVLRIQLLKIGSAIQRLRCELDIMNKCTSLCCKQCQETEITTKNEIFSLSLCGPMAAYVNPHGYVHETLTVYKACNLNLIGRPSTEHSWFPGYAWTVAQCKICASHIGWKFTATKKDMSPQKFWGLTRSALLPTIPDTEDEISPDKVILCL

[2] = target: T1, Protein cereblon/von Hippel-Lindau disease tumor suppressor; test: Protac activity at VHL/CRBN in HEK293 cells assessed as pVHL19 protein abundance at 1 uM after 4 hrs by Western blot analysis relative to DMSO
Outline: (§2)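 HEK293 cells (DMEM, 10% FBS, penicillin/streptomycin, L-glutamine; 37 °C, 5% CO2; ≤30 passages) seeded at 1 × 10⁶ per well overnight, then treated with compound at 0.1% v/v final DMSO. Cells were lysed in RIPA with protease inhibitors and benzonase, then clarified. Equal Bradford-quantified protein was immunoblotted for CRBN/VHL. Bands were normalised to β-tubulin and expressed as % of mean 0.1% DMSO vehicle.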
Target sequence in this assay (P40337 whole entry, looked up, canonical isoform): as the sequence (P40337 whole entry, looked up, canonical isoform) above
Target sequence in this assay (Q96SW2 whole entry, looked up, canonical isoform): as the sequence (Q96SW2 whole entry, looked up, canonical isoform) above

[3] = target: T1, Protein cereblon/von Hippel-Lindau disease tumor suppressor; test: Protac activity at VHL/CRBN in human HeLa cells assessed as induction of CRBN degradation at 10 nM after 4 hrs by Western blot analysis relative to control
Outline: (§3)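 HeLa cells (5 × 10⁵, DMEM + 10% FBS, 37 °C, 5% CO₂, ≤30 passages) seeded overnight, then treated 4 h with compound at single or graded concentrations (0.1% v/v DMSO final). RIPA lysates equalised by Bradford; SDS-PAGE and anti-CRBN/anti-VHL immunoblots; bands normalised to β-tubulin and expressed as % of mean DMSO vehicle. DC₅₀ from fit of band intensity versus log[concentration].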
Target sequence in this assay (P40337 whole entry, looked up, canonical isoform): as the sequence (P40337 whole entry, looked up, canonical isoform) above
Target sequence in this assay (Q96SW2 whole entry, looked up, canonical isoform): as the sequence (Q96SW2 whole entry, looked up, canonical isoform) above

[4] = target: T1, Protein cereblon/von Hippel-Lindau disease tumor suppressor; test: Protac activity at VHL/CRBN in HEK293 cells assessed as induction of CRBN protein degradation after 4 hrs by Western blot analysis
Outline: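 HEK293 cells seeded at 1 × 10⁶ per well overnight, exposed 4 h to a compound concentration series (0.1% v/v final DMSO), lysed in RIPA, and immunoblotted on equal Bradford-quantified protein. CRBN bands were normalised to β-tubulin and expressed relative to mean DMSO vehicle. DC50 was estimated by fitting band intensity against log[concentration].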
Target sequence in this assay (P40337 whole entry, canonical isoform): as the sequence (P40337 whole entry, looked up, canonical isoform) above
Target sequence in this assay (Q96SW2 whole entry, canonical isoform): as the sequence (Q96SW2 whole entry, looked up, canonical isoform) above

[5] = target: T1, Protein cereblon/von Hippel-Lindau disease tumor suppressor; test: Protac activity at VHL/CRBN in HEK293 cells assessed as pVHL19 protein abundance at 10 nM after 4 hrs by Western blot analysis relative to DMSO; outline: as §2
Target sequence in this assay (P40337 whole entry, looked up, canonical isoform): as the sequence (P40337 whole entry, looked up, canonical isoform) above
Target sequence in this assay (Q96SW2 whole entry, looked up, canonical isoform): as the sequence (Q96SW2 whole entry, looked up, canonical isoform) above

[6] = target: T1, Protein cereblon/von Hippel-Lindau disease tumor suppressor; test: Protac activity at VHL/CRBN in HEK293 cells assessed as CRBN protein abundance at 50 nM after 4 hrs by Western blot analysis relative to DMSO; outline: as §2
Target sequence in this assay (P40337 whole entry, looked up, canonical isoform): as the sequence (P40337 whole entry, looked up, canonical isoform) above
Target sequence in this assay (Q96SW2 whole entry, looked up, canonical isoform): as the sequence (Q96SW2 whole entry, looked up, canonical isoform) above

[7] = target: T1, Protein cereblon/von Hippel-Lindau disease tumor suppressor; test: Protac activity at VHL/CRBN in human HeLa cells assessed as pVHL19 protein abundance at 50 nM after 4 hrs by Western blot analysis relative to DMSO; outline: as §3
Target sequence in this assay (P40337 whole entry, looked up, canonical isoform): as the sequence (P40337 whole entry, looked up, canonical isoform) above
Target sequence in this assay (Q96SW2 whole entry, looked up, canonical isoform): as the sequence (Q96SW2 whole entry, looked up, canonical isoform) above

[8] = target: T1, Protein cereblon/von Hippel-Lindau disease tumor suppressor; test: Protac activity at VHL/CRBN in human HeLa cells assessed as CRBN protein abundance at 1 uM after 8 hrs by Western blot analysis relative to DMSO; outline: as §1
[9] = target: T1, Protein cereblon/von Hippel-Lindau disease tumor suppressor; test: Protac activity at VHL/CRBN in human HeLa cells assessed as pVHL30 protein abundance at 100 nM after 4 hrs by Western blot analysis relative to DMSO; outline: as §3

## Cc1ncsc1-c1ccc(CNC(=O)[C@@H]2C[C@@H](O)CN2C(=O)[C@@H](NC(=O)COCCCCCOCCOCCCCCOCC(=O)NCCNc2cccc3c2C(=O)N(C2CCC(=O)NC2=O)C3=O)C(C)(C)C)cc1 (some centres undefined)
[1]
  Activity: 13%
[2]
  Activity: 101%
[3]
  Activity: 19%
[4]
  DC50: 230 nM
[5]
  Activity: 110%
[6]
  Activity: 91%
[7]
  Activity: 95%
[8]
  Activity: 15%
[9]
  Activity: 101%

From ChEMBL document CHEMBL4665633, “Cereblon versus VHL: Hijacking E3 ligases against each other using PROTACs” (Bioorg Med Chem, 2019)
